Measurements as given in BindingDB's records for doi:10.1021/np1002065 (The Ohio State University, 2010).

Assays:
[1] = target: T1, Nuclear factor NF-kappa-B p105 subunit (Homo sapiens, UniProt P19838); assay: Inhibition of NFkappa p50 isolated from nuclear extract of human HeLa cells assessed as blockade of binding to biotinylated consesus sequence by chemiluminescence assay
T1 sequence (P19838 whole entry): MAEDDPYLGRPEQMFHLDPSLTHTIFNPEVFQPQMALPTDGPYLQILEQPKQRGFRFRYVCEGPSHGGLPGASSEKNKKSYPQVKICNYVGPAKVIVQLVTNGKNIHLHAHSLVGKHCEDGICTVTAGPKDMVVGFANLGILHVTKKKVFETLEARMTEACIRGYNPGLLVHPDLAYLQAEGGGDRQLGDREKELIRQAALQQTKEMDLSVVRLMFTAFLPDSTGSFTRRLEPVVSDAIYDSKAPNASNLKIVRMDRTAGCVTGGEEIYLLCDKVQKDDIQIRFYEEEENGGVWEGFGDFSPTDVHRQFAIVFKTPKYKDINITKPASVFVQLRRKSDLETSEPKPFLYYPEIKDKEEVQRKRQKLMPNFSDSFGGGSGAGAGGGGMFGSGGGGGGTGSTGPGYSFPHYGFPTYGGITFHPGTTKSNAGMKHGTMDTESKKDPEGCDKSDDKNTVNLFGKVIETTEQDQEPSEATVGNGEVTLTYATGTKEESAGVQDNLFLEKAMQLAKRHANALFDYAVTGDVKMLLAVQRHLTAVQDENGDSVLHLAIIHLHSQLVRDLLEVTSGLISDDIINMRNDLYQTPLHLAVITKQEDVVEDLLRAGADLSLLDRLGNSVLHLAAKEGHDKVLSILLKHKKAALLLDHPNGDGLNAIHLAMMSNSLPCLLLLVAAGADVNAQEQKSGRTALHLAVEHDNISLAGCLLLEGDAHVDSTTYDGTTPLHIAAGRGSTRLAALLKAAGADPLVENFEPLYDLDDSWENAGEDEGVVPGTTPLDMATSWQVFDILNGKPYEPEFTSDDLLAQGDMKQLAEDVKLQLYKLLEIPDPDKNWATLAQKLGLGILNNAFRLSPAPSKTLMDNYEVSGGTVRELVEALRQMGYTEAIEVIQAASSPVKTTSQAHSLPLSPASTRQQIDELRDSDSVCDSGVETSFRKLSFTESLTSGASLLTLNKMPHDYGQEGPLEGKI
In short: (§1)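 ELISA-format transcription factor assay. HeLa nuclear extract was treated with samples, and activated p50 or p65 bound to a biotinylated consensus sequence was detected by chemiluminescence on a plate reader. IC50 reported in μM.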

Transcription factor p65 = Transcription factor p65 (Human, UniProt Q04206); assay: Inhibition of NFkappa p65 isolated from nuclear extract of human HeLa cells assessed as blockade of binding to biotinylated consesus sequence by chemiluminescence assay; in short: as §1
Sequence of Transcription factor p65 (Q04206 whole entry): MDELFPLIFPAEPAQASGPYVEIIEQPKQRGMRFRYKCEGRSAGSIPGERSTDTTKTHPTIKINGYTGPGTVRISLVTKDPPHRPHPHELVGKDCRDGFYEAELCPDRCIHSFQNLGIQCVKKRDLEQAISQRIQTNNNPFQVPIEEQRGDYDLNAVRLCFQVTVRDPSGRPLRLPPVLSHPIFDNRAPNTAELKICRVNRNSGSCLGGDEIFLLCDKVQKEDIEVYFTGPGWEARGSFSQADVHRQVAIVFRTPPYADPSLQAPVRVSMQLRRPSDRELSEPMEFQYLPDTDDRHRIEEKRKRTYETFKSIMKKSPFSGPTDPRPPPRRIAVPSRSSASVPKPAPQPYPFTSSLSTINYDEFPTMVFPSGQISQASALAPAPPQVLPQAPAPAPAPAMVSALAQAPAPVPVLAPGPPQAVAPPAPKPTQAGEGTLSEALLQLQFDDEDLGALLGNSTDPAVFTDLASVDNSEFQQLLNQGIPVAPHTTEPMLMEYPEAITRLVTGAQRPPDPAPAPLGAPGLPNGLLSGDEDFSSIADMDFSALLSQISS

| IC50 [1] [µM] | IC50 (Transcription factor p65) [µM] | Structure (SMILES) |
| --- | --- | --- |
| > 10 | > 10 | C=C(C)[C@H]1Cc2c(oc3cc(O)c(CC=C(C)C)c(=O)c-3c2O)C2=C1C(=O)C(=O)C(CC=C(C)C)C2=O (stereo partly specified) [Artonin O] |
| 3.7 | 2.3 | C=C(C)[C@H]1Cc2c(oc3c4c(cc(=O)c-3c2O)OC(C)(C)C=C4)-c2c(O)cc(O)c(O)c21 [artobiloxanthone] |

| Structure (SMILES) | IC50 [1] [µM] | IC50 (Transcription factor p65) [µM] |
| --- | --- | --- |
| CC1(C)C=Cc2cc3c(cc2O1)Oc1cc(O)ccc1C(=O)C3 [Artoristilbene] | > 10 | > 10 |
